Published values gathered from unrelated publications.
Each line is one published result; the experiments were not run side by side.
Target: Protein-tyrosine kinase 2-beta (PTK2B, Homo sapiens, UniProt Q14289)

Structure (SMILES) | test | setting | quantity | result
O=C(Nc1cnn(-c2csc(C(=O)NC3COC3)c2)c1)Nc1ccccc1Cl | enzyme activity, inhibitor | 5 µM | remaining activity | 93.5%
Cc1[nH]c(/C=C2\C(=O)Nc3ccc(F)cc32)c(C)c1C(=O)N[C@H]1CCN(C(=O)N(C)C)C1 | enzyme activity, inhibitor | 0.1 µM | remaining activity | 109%
CCS(=O)(=O)c1cc2cc(C[C@](O)(CC(C)(C)c3ccc(F)cc3C(N)=O)C(F)(F)F)[nH]c2cn1 | cell-free assay, competition with immobilised ligand | 1 µM | remaining binding | 100%
COc1cc2ncnc(Nc3ccc(F)c(Cl)c3)c2cc1OCCCN1CCOCC1 | cell-free assay | 0.5 µM | remaining signal | 98.9%
Cc1ccc(C(=O)NCc2ccsc2)cc1C#Cc1cn(C(C)C)c2ncnc(N)c12 | enzyme activity, inhibitor | 1 µM | activity vs control | 57%
O=C1NC(=O)c2cc(Nc3ccc(F)cc3)c(Nc3ccc(F)cc3)cc21 | cell-free assay | 0.5 µM | remaining signal | 111%
COc1cc2ncnc(Nc3ccc(Oc4ccccc4)cc3C)c2cc1OC | enzyme activity, inhibitor | 1 µM | inhibition | 3%
N#CCCc1ccc2c(c1)-c1[nH]c3ccc([N+](=O)[O-])cc3c1CC(=O)N2 | cell-free assay | 0.5 µM | remaining signal | 62.9%
CNC(=O)c1cc2c(Oc3ccc(NC(=O)C4(C(=O)Nc5ccc(F)cc5)CC4)cc3)ccnc2cc1OC | enzyme activity, inhibitor, radiometric | 1 µM | inhibition | 79%
CC(C)(O)[C@H]1CC[C@H](Nc2ccc3ncc(-c4cccc(C(F)(F)F)c4)n3n2)CC1 | enzyme activity, inhibitor | 1 µM | remaining activity | 94.4%
CCN(CC)c1ccc(C2=NNC(=O)CC2C)cc1[N+](=O)[O-] (stereo not shown) | enzyme activity, inhibitor | 10 µM | remaining activity | 97%
CN(c1ccnc(CNc2nc(Nc3ccc4c(c3)CC(=O)N4)ncc2C(F)(F)F)n1)S(C)(=O)=O | cell-free assay, competition with immobilised ligand | 1 µM | remaining binding | 59%
O=C(Nc1cnn(-c2csc(C(=O)NC3COC3)c2)c1)Nc1c(F)cccc1Cl | enzyme activity, inhibitor | 5 µM | remaining activity | 91%
O=c1nc(-c2ccccn2)sc2ccccc12 | cell-free assay, competition with immobilised ligand | 1 µM | remaining binding | 100%
CCN(CC)CCNC(=O)c1c(C)[nH]c(/C=C2\C(=O)Nc3ccc(F)cc32)c1C | enzyme activity, inhibitor | 0.3 µM | inhibition | 59%
Nc1ncnc2occ(-c3ccc(NC(=O)Nc4cc(C(F)(F)F)ccc4F)cc3)c12 | cell-free assay, inhibitor | 20 µM | remaining signal | 2.8%
CCCCN(CCCC)C(=O)CN1C[C@H](c2cc(OC)c3c(c2)OCO3)[C@@H](C(=O)O)[C@@H]1CC(C)(C)CCC | cell-free assay, competition with immobilised ligand | 1 µM | remaining binding | 100%
CCN(CC)CCNC(=O)c1c(C)[nH]c(/C=C2\C(=O)Nc3ccc(F)cc32)c1C | enzyme activity, inhibitor | 1 µM | remaining activity | 30%
Cc1nc(Cc2cccc(C(F)(F)F)c2)sc1-c1ccc(C(N)=O)nc1 | cell-free assay, competition with immobilised ligand | 1 µM | remaining binding | 100%
Cc1ccc(Nc2nccc(N(C)c3ccc4c(C)n(C)nc4c3)n2)cc1S(N)(=O)=O | enzyme activity, inhibitor | 0.3 µM | inhibition | 6%
COc1cc2nccc(Oc3ccc(NC(=O)c4c5n(n(-c6ccc(F)cc6)c4=O)CCCC5)cc3)c2cc1OC | enzyme activity, inhibitor | 0.1 µM | inhibition | 0%
Oc1cccc(-c2nc(N3CCOCC3)c3oc4ncccc4c3n2)c1 | cell-free assay | 0.5 µM | remaining signal | 103%
Cc1nc(C2CCN(C(=O)c3ccc(OC(F)(F)F)cc3N)CC2)c2ncc(N3CCN(C)CC3)cc2n1 | cell-free assay, competition with immobilised ligand | 1 µM | remaining binding | 100%
c1nc2c(Nc3ccc4c(c3)OCCO4)nc(Nc3ccc4c(c3)OCCO4)nc2[nH]1 | enzyme activity, inhibitor | 10 µM | activity vs control | 2.3%
O=C(Nc1ccc(Oc2ccc(F)cc2)cc1)N1CCc2ncccc2[C@H]1c1ccc(F)cc1 | cell-free assay, competition with immobilised ligand | 1 µM | remaining binding | 89%
CNC(=O)c1cc(Oc2ccc(NC(=O)Nc3ccc(Cl)c(C(F)(F)F)c3)cc2)ccn1 | enzyme activity, inhibitor | 0.3 µM | inhibition | -3%
Cc1c(NC(=O)c2cc(C(N)=O)nc3cc(F)ccc23)c(C(F)(F)F)nn1Cc1ccc(C(C)(C)C)cc1 | cell-free assay, competition with immobilised ligand | 1 µM | remaining binding | 92%
CC(C)(C)c1nc(-c2cccc(NS(=O)(=O)c3c(F)cccc3F)c2F)c(-c2ccnc(N)n2)s1 | enzyme activity, inhibitor, radiometric | 1 µM | remaining activity | 109%
